Reference: ChEMBL document CHEMBL1641579, “Synthesis and biological evaluation of 7-substituted-1-(3-bromophenylamino)isoquinoline-4-carbonitriles as inhibitors of myosin light chain kinase and epidermal growth factor receptor” (Bioorg Med Chem, 2011)
Active and inactive are the calls of the source. No cut-off for these calls is given here.

Legend:
[1] = Growth inhibition of human HCC1195 cells assessed as ATP level after 96 hrs by CellTiter-Glo assay; format: functional
Outline: (§1)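 NSCLC lines maintained as in earlier work and authenticated by mutational analysis and SNP arrays. Cells were plated in 384-well format and allowed 24 h before compound addition as 10 threefold serial dilutions (DMSO stocks). After 96 h, viability was read as cellular ATP by CellTiter-Glo. GI50 was fitted with an R package.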

[2] = Growth inhibition of human H820 cells assessed as ATP level after 96 hrs by CellTiter-Glo assay; format: functional; settings: NCI-H820, 96 h; outline: as §1
[3] = tested on: NCI-H2052; assay: Growth inhibition of human NCI-H2052 cells assessed as ATP level after 96 hrs by CellTiter-Glo assay; format: functional; settings: NCI-H2052, 96 h
[4] = tested on: NCI-H1666; assay: Growth inhibition of human NCI-H1666 cells assessed as ATP level after 96 hrs by CellTiter-Glo assay; format: functional; settings: NCI-H1666, 96 h; outline: as §1
[5] = Growth inhibition of human HCC1171 cells assessed as ATP level after 96 hrs by CellTiter-Glo assay; format: functional; settings: HCC1171, 96 h; outline: as §1
[6] = Growth inhibition of human HCC515 cells assessed as ATP level after 96 hrs by CellTiter-Glo assay; format: functional; settings: HCC515, 96 h; outline: as §1
[7] = tested on: NCI-H1650; assay: Growth inhibition of human NCI-H1650 cells assessed as ATP level after 96 hrs by CellTiter-Glo assay; format: functional; settings: NCI-H1650, 96 h; outline: as §1
[8] = tested on: Calu-6; assay: Growth inhibition of human Calu6 cells assessed as ATP level after 96 hrs by CellTiter-Glo assay; format: functional; settings: Calu-6, 96 h; outline: as §1
[9] = tested on: EKVX; assay: Growth inhibition of human EKVX cells assessed as ATP level after 96 hrs by CellTiter-Glo assay; format: functional; outline: as §1
[10] = Growth inhibition of human HCC78 cells assessed as ATP level after 96 hrs by CellTiter-Glo assay; format: functional; settings: HCC78, 96 h; outline: as §1
[11] = Growth inhibition of human NCI-H1568 cells assessed as ATP level after 96 hrs by CellTiter-Glo assay; format: functional; settings: NCI-H1568, 96 h; outline: as §1
[12] = tested on: NCI-H1755; assay: Growth inhibition of human NCI-H1755 cells assessed as ATP level after 96 hrs by CellTiter-Glo assay; format: functional; settings: NCI-H1755, 96 h; outline: as §1
[13] = Growth inhibition of human COLO699 cells assessed as ATP level after 96 hrs by CellTiter-Glo assay; format: functional; settings: COLO 699, 96 h; outline: as §1
[14] = Growth inhibition of human HCC827 cells assessed as ATP level after 96 hrs by CellTiter-Glo assay; format: functional; settings: HCC827, 96 h; outline: as §1
[15] = tested on: NCI-H2009; assay: Growth inhibition of human NCI-H2009 cells assessed as ATP level after 96 hrs by CellTiter-Glo assay; format: functional; settings: NCI-H2009, 96 h
[16] = Growth inhibition of human HCC1833 cells assessed as ATP level after 96 hrs by CellTiter-Glo assay; format: functional; outline: as §1
[17] = tested on: NCI-H1993; assay: Growth inhibition of human NCI-H1993 cells assessed as ATP level after 96 hrs by CellTiter-Glo assay; format: functional; settings: NCI-H1993, 96 h
[18] = tested on: NCI-H1792; assay: Growth inhibition of human NCI-H1792 cells assessed as ATP level after 96 hrs by CellTiter-Glo assay; format: functional; settings: NCI-H1792, 96 h
Outline: (§2)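 NSCLC lines maintained as previously described, authenticated by mutational analysis and SNP arrays. Cells seeded and incubated 24 h, then given compound (DMSO stocks) as 10 threefold serial dilutions. Viability read after 96 h as cellular ATP content (CellTiter-Glo). GI50 derived by curve fitting of half-maximal inhibition.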

[19] = Growth inhibition of human HCC4006 cells assessed as ATP level after 96 hrs by CellTiter-Glo assay; format: functional; settings: HCC4006, 96 h; outline: as §1
[20] = tested on: Epidermal growth factor receptor (Homo sapiens), P00533 [T790M]; assay: Inhibition of EGFR T790M mutant activation expressed in human drug-resistant H1975 cells; format: cell-based
Sequence of Epidermal growth factor receptor (Homo sapiens), P00533 [T790M] (P00533 whole entry T790M): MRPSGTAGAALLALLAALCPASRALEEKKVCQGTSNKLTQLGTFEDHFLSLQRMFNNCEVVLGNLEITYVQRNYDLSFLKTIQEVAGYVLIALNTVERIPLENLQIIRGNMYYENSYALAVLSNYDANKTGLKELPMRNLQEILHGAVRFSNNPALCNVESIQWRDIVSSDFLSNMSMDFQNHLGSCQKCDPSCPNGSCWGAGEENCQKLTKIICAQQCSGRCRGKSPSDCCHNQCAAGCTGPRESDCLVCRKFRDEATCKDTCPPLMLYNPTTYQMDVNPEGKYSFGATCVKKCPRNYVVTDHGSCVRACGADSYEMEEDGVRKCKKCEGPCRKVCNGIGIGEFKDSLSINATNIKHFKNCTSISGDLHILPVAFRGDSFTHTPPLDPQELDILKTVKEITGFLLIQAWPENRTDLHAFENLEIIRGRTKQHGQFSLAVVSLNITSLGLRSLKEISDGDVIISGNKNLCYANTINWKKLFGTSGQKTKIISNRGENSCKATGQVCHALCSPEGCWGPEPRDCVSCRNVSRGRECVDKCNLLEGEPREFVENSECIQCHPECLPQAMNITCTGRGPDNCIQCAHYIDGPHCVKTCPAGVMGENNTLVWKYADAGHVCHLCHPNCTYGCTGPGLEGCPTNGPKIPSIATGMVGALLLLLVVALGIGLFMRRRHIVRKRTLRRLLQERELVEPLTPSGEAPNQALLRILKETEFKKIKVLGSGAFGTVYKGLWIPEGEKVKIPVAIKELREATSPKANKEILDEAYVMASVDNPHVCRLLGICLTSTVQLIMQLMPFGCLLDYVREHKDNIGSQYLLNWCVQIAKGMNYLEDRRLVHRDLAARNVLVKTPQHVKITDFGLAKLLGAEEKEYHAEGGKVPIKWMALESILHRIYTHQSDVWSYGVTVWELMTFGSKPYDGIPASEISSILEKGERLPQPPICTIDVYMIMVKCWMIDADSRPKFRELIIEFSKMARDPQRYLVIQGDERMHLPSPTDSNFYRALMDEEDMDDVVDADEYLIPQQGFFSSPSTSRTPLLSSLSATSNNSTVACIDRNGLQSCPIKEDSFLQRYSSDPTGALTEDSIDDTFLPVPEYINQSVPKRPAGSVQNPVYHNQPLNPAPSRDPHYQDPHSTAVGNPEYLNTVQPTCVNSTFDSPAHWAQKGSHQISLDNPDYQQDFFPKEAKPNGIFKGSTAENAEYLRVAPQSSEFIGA

[21] = tested on: NCI-H647; assay: Growth inhibition of human NCI-H647 cells assessed as ATP level after 96 hrs by CellTiter-Glo assay; format: functional; settings: NCI-H647, 96 h
[22] = tested on: SK-LU-1; assay: Growth inhibition of human SKLU1 cells assessed as ATP level after 96 hrs by CellTiter-Glo assay; format: functional; settings: SK-LU-1, 96 h
[23] = Growth inhibition of human NCI-H1819 cells assessed as ATP level after 96 hrs by CellTiter-Glo assay; format: functional; settings: NCI-H1819, 96 h; outline: as §2
[24] = tested on: NCI-H2087; assay: Growth inhibition of human NCI-H2087 cells assessed as ATP level after 96 hrs by CellTiter-Glo assay; format: functional; settings: NCI-H2087, 96 h
[25] = Growth inhibition of human HCC15 cells assessed as ATP level after 96 hrs by CellTiter-Glo assay; format: functional; settings: HCC15, 96 h; outline: as §1
[26] = tested on: NCI-H2347; assay: Growth inhibition of human NCI-H2347 cells assessed as ATP level after 96 hrs by CellTiter-Glo assay; format: functional; settings: NCI-H2347, 96 h
[27] = tested on: NCI-H358; assay: Growth inhibition of human NCI-H358 cells assessed as ATP level after 96 hrs by CellTiter-Glo assay; format: functional; settings: NCI-H358, 96 h
[28] = tested on: HOP-62; assay: Growth inhibition of human HOP62 cells assessed as ATP level after 96 hrs by CellTiter-Glo assay; format: functional; settings: HOP-62, 96 h; outline: as §1
[29] = tested on: NCI-H2122; assay: Growth inhibition of human NCI-H2122 cells assessed as ATP level after 96 hrs by CellTiter-Glo assay; format: functional; settings: NCI-H2122, 96 h
[30] = tested on: NCI-H596; assay: Growth inhibition of human NCI-H596 cells assessed as ATP level after 96 hrs by CellTiter-Glo assay; format: functional; settings: NCI-H596, 96 h
[31] = Growth inhibition of human HCC44 cells assessed as ATP level after 96 hrs by CellTiter-Glo assay; format: functional; settings: HCC44, 96 h; outline: as §1
[32] = tested on: NCI-H522; assay: Growth inhibition of human NCI-H522 cells assessed as ATP level after 96 hrs by CellTiter-Glo assay; format: functional; settings: NCI-H522, 96 h
[33] = tested on: NCI-H1648; assay: Growth inhibition of human NCI-H1648 cells assessed as ATP level after 96 hrs by CellTiter-Glo assay; format: functional; settings: NCI-H1648, 96 h; outline: as §1
[34] = tested on: NCI-H1734; assay: Growth inhibition of human NCI-H1734 cells assessed as ATP level after 96 hrs by CellTiter-Glo assay; format: functional; settings: NCI-H1734, 96 h; outline: as §1
[35] = tested on: A549; assay: Growth inhibition of human A549 cells assessed as ATP level after 96 hrs by CellTiter-Glo assay; format: functional; settings: A549, 96 h; outline: as §1
[36] = Growth inhibition of human H3255 cells assessed as ATP level after 96 hrs by CellTiter-Glo assay; format: functional; settings: NCI-H3255, 96 h; outline: as §1

Question: Which GI50 [1] does the source give for CN(C)C/C=C/C(=O)Nc1ccc2c(C#N)cnc(Nc3cccc(Br)c3)c2c1 here?
Answer: 17.6 µM

Question: And the GI50 [2]?
Answer: 12.9 µM

Question: And the GI50 [3]?
Answer: 21.6 µM

Question: And the GI50 [4]?
Answer: 28.8 µM

Question: And the GI50 [5]?
Answer: 17.4 µM

Question: What about the GI50 [6] of the same molecule?
Answer: 20.4 µM

Question: What about the GI50 [7] of the same molecule?
Answer: 15.7 µM

Question: And the GI50 [8]?
Answer: 16.4 µM

Question: What about the GI50 [9] of the same molecule?
Answer: 14.5 µM

Question: What about the GI50 [10] of the same molecule?
Answer: 19.7 µM

Question: And the GI50 [11]?
Answer: 30.9 µM

Question: And the GI50 [12]?
Answer: 9.89 µM

Question: And the GI50 [13]?
Answer: 15.3 µM

Question: And the GI50 [14]?
Answer: 14.3 µM

Question: What about the GI50 [15] of the same molecule?
Answer: 26.3 µM

Question: And the GI50 [16]?
Answer: 16.8 µM

Question: And the GI50 [17]?
Answer: 12.9 µM

Question: What about the GI50 [18] of the same molecule?
Answer: 26.3 µM

Question: What about the GI50 [19] of the same molecule?
Answer: 13.3 µM

Question: What about the inhibition [20] of the same molecule?
Answer: Active

Question: And the GI50 [21]?
Answer: 26.3 µM

Question: And the GI50 [22]?
Answer: 16.6 µM

Question: What about the GI50 [23] of the same molecule?
Answer: 7.59 µM

Question: What about the GI50 [24] of the same molecule?
Answer: 17 µM

Question: And the GI50 [25]?
Answer: 19.3 µM

Question: And the GI50 [26]?
Answer: 22.9 µM

Question: What about the GI50 [27] of the same molecule?
Answer: 14.5 µM

Question: And the GI50 [28]?
Answer: 26.9 µM

Question: What about the GI50 [29] of the same molecule?
Answer: 18.8 µM

Question: And the GI50 [30]?
Answer: 19.5 µM

Question: And the GI50 [31]?
Answer: 23.7 µM

Question: What about the GI50 [32] of the same molecule?
Answer: 17.2 µM

Question: What about the GI50 [33] of the same molecule?
Answer: 21.1 µM

Question: And the GI50 [34]?
Answer: 24.3 µM

Question: What about the GI50 [35] of the same molecule?
Answer: 40 µM

Question: And the GI50 [36]?
Answer: 4.32 µM
